The source of these data is ChEMBL document CHEMBL4152367, “Discovery of a Potent Thiazolidine Free Fatty Acid Receptor 2 Agonist with Favorable Pharmacokinetic Properties” (J Med Chem, 2018).

The target in data set [1] is T1, Oxysterols receptor LXR-alpha (Homo sapiens) (UniProt Q13133).
T1 sequence (whole entry): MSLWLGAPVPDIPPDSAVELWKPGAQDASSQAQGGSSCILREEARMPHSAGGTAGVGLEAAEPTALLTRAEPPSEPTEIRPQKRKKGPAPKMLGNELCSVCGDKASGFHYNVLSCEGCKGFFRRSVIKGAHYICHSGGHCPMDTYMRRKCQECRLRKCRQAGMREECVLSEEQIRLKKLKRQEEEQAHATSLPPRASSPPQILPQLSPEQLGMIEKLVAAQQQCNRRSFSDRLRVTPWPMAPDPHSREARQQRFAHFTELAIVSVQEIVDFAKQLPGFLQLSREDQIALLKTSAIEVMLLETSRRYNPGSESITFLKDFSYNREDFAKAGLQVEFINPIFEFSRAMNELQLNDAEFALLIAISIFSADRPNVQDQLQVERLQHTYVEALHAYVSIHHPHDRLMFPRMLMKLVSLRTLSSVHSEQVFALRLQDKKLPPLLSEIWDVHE
In words: Antagonist activity at human LXRalpha expressed in Escherichia coli assessed as inhibition of T0901317-induced calcium flux at 10 uM by fluorimetry. (In general: Calcium flux is commonly read through the fluorescence of an indicator in the cells.)

The target in data set [2] is T1, Oxysterols receptor LXR-alpha (Homo sapiens). The data set can be described thus: Agonist activity at human LXRalpha expressed in Escherichia coli assessed as induction of calcium flux at 10 uM by fluorimetry.
Data set [3] concerns the target T2, Peroxisome proliferator-activated receptor delta (Homo sapiens) (UniProt Q03181).
T2 sequence (whole entry): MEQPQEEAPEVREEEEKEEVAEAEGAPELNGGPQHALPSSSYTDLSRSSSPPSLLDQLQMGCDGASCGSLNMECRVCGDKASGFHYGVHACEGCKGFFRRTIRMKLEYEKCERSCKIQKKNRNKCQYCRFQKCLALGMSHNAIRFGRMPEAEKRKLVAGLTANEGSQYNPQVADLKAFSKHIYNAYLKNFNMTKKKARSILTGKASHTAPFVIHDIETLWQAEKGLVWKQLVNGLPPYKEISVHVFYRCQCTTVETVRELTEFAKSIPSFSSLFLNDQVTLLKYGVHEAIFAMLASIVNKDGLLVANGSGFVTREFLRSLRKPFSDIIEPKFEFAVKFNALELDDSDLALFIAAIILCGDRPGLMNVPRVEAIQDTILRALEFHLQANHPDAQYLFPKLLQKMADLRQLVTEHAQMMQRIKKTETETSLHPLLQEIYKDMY
The data set can be described thus: Agonist activity at human PPARdelta expressed in Escherichia coli assessed as induction of calcium flux at 10 uM by fluorimetry.

Data set [4] is described as follows: Chemical stability of the compound in FaSSGF after 2 hrs. It is filed as ADME, physicochemical. The settings on record: read-out: Stability. The method, boiled down:
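Simulated-fluid stability: 50 µM compound in FaSSIF or FaSSGF (from 10 mM DMSO stock), shaken at 37 °C for 0 and 120 min. Quenched with acetonitrile containing 0.5% HCOOH, centrifuged, supernatant by HPLC. Stability from peak area relative to the 0 min sample; duplicates, mean reported.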

Data set [5] can be described thus: Chemical stability of the compound in PBS buffer at 37 degC after 3 weeks. The settings on record: read-out: Stability. It counts as physicochemical. The method, boiled down:
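Chemical stability: 50 µM compound (diluted from 10 mM DMSO stock) in 10 mM phosphate buffer, pH 7.4, shaken at 37 °C; sampled at intervals over 3 weeks. Remaining compound by HPLC peak area relative to the 0 time point; duplicate runs, each injected twice.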

Structures are written as SMILES. Calls of active or inactive are those of the source. The calls are words filed in the database; no cut-off is given here.

Regarding `Cc1noc(C)c1-c1ccc(C(=O)N2[C@@H](c3ccccc3Cl)SC[C@H]2C(=O)O)cc1`, the inhibition result in data set [1] is “inactive”. For the same compound, the outcome in data set [2] and in data set [3] was inactive. Besides, the remaining at 2 h in data set [4] was found to be 100%. Moreover, the remaining at […] in data set [5] stood at 97.6%.
